Test results as given in ChEMBL document CHEMBL3751835, “Discovery of the imidazole-derived GPR40 agonist AM-3189” (Bioorg Med Chem Lett, 2016).
Active and inactive are the calls of the source. The calls are words filed in the database; no cut-off is given here.

Assays:
[1] = molecular target: T1, Free fatty acid receptor 1 (Homo sapiens, UniProt O14842); experiment: Partial agonist activity at human GPR40 expressed in CHO cells measured over 20 secs interval by luminometric analysis in presence of 0.01% human serum albumin; format: cell-based
How it was run: (§1)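 Aequorin chemiluminescence read-out of calcium flux in a CHO line stably transfected with human GPR40, giving EC50. Run in buffer containing 0.01% human serum albumin, or in 100% human serum to test activity with plasma proteins present.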

[2] = molecular target: T1, Free fatty acid receptor 1; experiment: Partial agonist activity at human GPR40 expressed in CHO cells measured over 20 secs interval by luminometric analysis in presence of 100% human serum; format: cell-based; how it was run: as §1
[3] = molecular target: T1, Free fatty acid receptor 1; experiment: Potency index , ratio of EC50 for AMG837 to EC50 for test compound for partial agonist activity at human GPR40 expressed in CHO cells measured over 20 secs interval by luminometric analysis in presence of 0.01% human serum albumin; format: cell-based
[4] = molecular target: T1, Free fatty acid receptor 1; experiment: Partial agonist activity at human GPR40 expressed in CHO cells measured over 20 secs interval by luminometric analysis; format: cell-based
[5] = system: Pancreatic islet; experiment: Induction of insulin release in human pancreatic islets; format: functional
[6] = system: Mus musculus; experiment: Reduction of blood glucose AUC in human islet transplanted nude chimeric mouse at 100 ug/kg administered 1 hr prior to glucose challenge by OGTT; format: functional, organism-based
How it was run: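 Nude mice had their endogenous pancreatic β-cells ablated with streptozotocin and were rescued to euglycemia by human islets transplanted under the kidney capsule. Compound was dosed before a glucose challenge, and the glucose AUC was determined.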

T1 sequence (O14842 whole entry): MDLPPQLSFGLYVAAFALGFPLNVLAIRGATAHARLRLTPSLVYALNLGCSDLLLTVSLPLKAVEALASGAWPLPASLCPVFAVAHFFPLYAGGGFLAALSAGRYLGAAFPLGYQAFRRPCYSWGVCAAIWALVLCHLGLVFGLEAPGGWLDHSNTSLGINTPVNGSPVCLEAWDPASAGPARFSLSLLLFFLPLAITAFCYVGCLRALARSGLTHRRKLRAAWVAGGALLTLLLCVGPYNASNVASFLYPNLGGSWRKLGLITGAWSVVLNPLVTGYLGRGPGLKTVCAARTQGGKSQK

EC50 [1]	EC50 [2]	SMILES	also measured
43 nM	56000 nM	Cn1ccnc1[C@@H](CC(=O)O)c1ccc(OCc2cccc(-c3ccccc3Cl)c2)cc1	Ratio EC50 [3]: 2
		O=C(O)CC(c1ccccc1)c1ccc(OCc2cccc(-c3ccc(C(F)(F)F)cc3)c2)cc1 (racemic)	EC50 [4]: 330 nM
48 nM	65000 nM	CCc1ccccc1-c1cccc(COc2ccc([C@H](CC(=O)O)c3nccn3C)cc2)c1	
69 nM	30000 nM	Cn1ccnc1[C@@H](CC(=O)O)c1ccc(OCc2cccc(-c3ccc(Cl)cc3Cl)c2)cc1	
61 nM	22000 nM	Cc1c(Cl)cccc1-c1cccc(COc2ccc([C@H](CC(=O)O)c3nccn3C)cc2)c1	
		CC#C[C@@H](CC(=O)O)c1ccc(OCc2cccc(-c3ccc(C(F)(F)F)cc3)c2)cc1	Activity [5]: Active
97 nM	9800 nM	Cc1cc(Cl)ccc1-c1cc(COc2ccc([C@H](CC(=O)O)c3nccn3C)cc2)ccc1C	
58 nM	29000 nM	Cc1cccc(C)c1-c1cccc(COc2ccc([C@H](CC(=O)O)c3nccn3C)cc2)c1	
750 nM		COc1cccc(-c2cccc(COc3ccc([C@H](CC(=O)O)c4nccn4C)cc3)c2)c1	
23000 nM		Cn1ccnc1[C@@H](CC(=O)O)c1ccc(OCc2cccc(-c3ccccc3S(C)(=O)=O)c2)cc1	
36 nM	42000 nM	Cc1ccc(F)cc1-c1cccc(COc2ccc([C@H](CC(=O)O)c3nccn3C)cc2)c1	
43 nM	89000 nM	Cc1ccccc1-c1cccc(COc2ccc([C@H](CC(=O)O)c3nccn3C)cc2)c1	Ratio EC50 [3]: 2
112 nM	61000 nM	Cn1ccnc1[C@@H](CC(=O)O)c1ccc(OCc2cccc(-c3ccccc3OC(F)(F)F)c2)cc1	
		Cn1ccnc1C(CC(=O)O)c1ccc(OCc2cccc(-c3ccc(C(F)(F)F)cc3)c2)cc1 (racemic)	EC50 [4]: 130 nM
		O=C(O)CC(c1ccc(OCc2cccc(-c3ccc(C(F)(F)F)cc3)c2)cc1)c1cccnc1 (racemic)	EC50 [4]: 400 nM
59 nM	21000 nM	Cc1cc(F)ccc1-c1cccc(COc2ccc([C@H](CC(=O)O)c3nccn3C)cc2)c1	
240 nM	23000 nM	Cc1cc(Cl)ccc1-c1cccc(COc2ccc([C@H](CC(=O)O)c3nccn3C)cc2)c1C	
		O=C(O)CC(c1ccc(OCc2cccc(-c3ccc(C(F)(F)F)cc3)c2)cc1)c1cccs1 (racemic)	EC50 [4]: 190 nM
690 nM		Cn1ccnc1[C@@H](CC(=O)O)c1ccc(OCc2cccc(-c3ccccc3C#N)c2)cc1	
410 nM		COc1ccccc1-c1cccc(COc2ccc([C@H](CC(=O)O)c3nccn3C)cc2)c1	
440 nM		COc1ccc(-c2cccc(COc3ccc([C@H](CC(=O)O)c4nccn4C)cc3)c2)cc1	
		CC[C@H](C)[C@H](NC(=O)[C@H](Cc1ccccc1)NC(=O)[C@H](CCC(=O)O)NC(=O)[C@H](CCCCN)NC(=O)[C@H](C)NC(=O)[C@H](C)NC(=O)[C@H](CCC(=O)O)NC(=O)CNC(=O)[C@H](CCC(=O)O)NC(=O)[C@H](CC(C)C)NC(=O)[C@H](Cc1ccc(O)cc1)NC(=O)[C@H](CO)NC(=O)[C@H](CO)NC(=O)[C@@H](NC(=O)[C@H](CC(=O)O)NC(=O)[C@H](CO)NC(=O)[C@@H](NC(=O)[C@H](Cc1ccccc1)NC(=O)[C@@H](NC(=O)CNC(=O)[C@H](CCC(=O)O)NC(=O)[C@H](C)NC(=O)[C@@H](N)Cc1cnc[nH]1)[C@@H](C)O)[C@@H](C)O)C(C)C)C(=O)N[C@@H](C)C(=O)N[C@@H](Cc1c[nH]c2ccccc12)C(=O)N[C@@H](CC(C)C)C(=O)N[C@H](C(=O)N[C@@H](CCCCN)C(=O)NCC(=O)N[C@@H](CCCNC(=N)N)C(=O)NCC(=O)O)C(C)C	Activity [6]: Active
		O=C(O)CC(c1ccc(OCc2cccc(-c3ccc(C(F)(F)F)cc3)c2)cc1)c1ccccn1 (racemic)	EC50 [4]: 330 nM
		O=C(O)CC(c1ccncc1)c1ccc(OCc2cccc(-c3ccc(C(F)(F)F)cc3)c2)cc1 (racemic)	EC50 [4]: 190 nM
		O=C(O)CC(c1ccc(OCc2cccc(-c3ccc(C(F)(F)F)cc3)c2)cc1)c1nccs1 (racemic)	EC50 [4]: 120 nM
